# Activity calls are given as the source filed them.
# Columns and labels:
# Staphylococcus aureus [1] = assay: Upregulation of sbi gene expression in Staphylococcus aureus at 50 umol/L after 8 hrs by real-time RT-PCR analysis relative to control; type: functional, organism-based
# Method in brief: (§1)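 S. aureus ATCC 25923 at 2×10^7 CFU/mL in LB was exposed to 50 µmol/L compound, or LB alone, for 8 h at 37 °C. Total RNA was analysed by TaqMan real-time RT-PCR or semi-quantitative RT-PCR, normalised to gyrB. Fold change is versus time-matched medium-only cultures, with data pooled from three experiments.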
# Staphylococcus aureus [2] = assay: Downregulation of saeR gene expression in Staphylococcus aureus at 50 umol/L after 8 hrs by semi-quantitative RT-PCR analysis relative to control; type: functional, organism-based; method in brief: as §1
# Staphylococcus aureus [3] = assay: Antibacterial activity against Staphylococcus aureus assessed as lowest concentration required to reduce growth by 1% after 8 hrs by ELISA plate reader analysis relative to control; type: functional
# Method in brief: (§2)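 MBC was found by broth microdilution. Inocula of 1×10^5 CFU/mL in LB were shaken at 37 °C with a series of compound concentrations, then read at OD450. MBC was defined as the lowest concentration reducing growth by 1% versus the inoculum control. Three independent experiments were run.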
# Escherichia coli [4] = assay: Antibacterial activity against Escherichia coli assessed as growth inhibition at 100 umol/L after 8 hrs by ELISA plate reader analysis relative to control; type: functional; details: read-out: GI
# Method in brief: (§3)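 Bacteria were seeded at 1×10^5 CFU/mL in LB, and compound was added to 100 µmol/L final. Compounds came from DMSO stock, with DMSO ≤1% (v/v) final. Cultures were shaken at 37 °C for 8 h and read at OD450. Inhibition % = (OD vehicle control − OD sample)/OD vehicle control × 100. Values are the mean of three independent experiments.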
# Staphylococcus aureus [5] = assay: Antibacterial activity against Staphylococcus aureus assessed as growth inhibition at 100 umol/L after 8 hrs by ELISA plate reader analysis relative to control; type: functional; details: read-out: GI; method in brief: as §3
# Staphylococcus aureus [6] = assay: Upregulation of sbi gene expression in Staphylococcus aureus at 50 umol/L after 8 hrs by semi-quantitative RT-PCR analysis relative to control; type: functional, organism-based; method in brief: as §1
# Staphylococcus aureus [7] = assay: Upregulation of mecA gene expression in Staphylococcus aureus at 50 umol/L after 8 hrs by semi-quantitative RT-PCR analysis relative to control; type: functional, organism-based; method in brief: as §1
# Bacillus subtilis [8] = assay: Antibacterial activity against Bacillus subtilis assessed as growth inhibition at 100 umol/L after 8 hrs by ELISA plate reader analysis relative to control; type: functional; details: read-out: GI; method in brief: as §3
# Staphylococcus aureus [9] = assay: Upregulation of mecA gene expression in Staphylococcus aureus at 50 umol/L after 8 hrs by real-time RT-PCR analysis relative to control; type: functional, organism-based; method in brief: as §1
# Staphylococcus aureus [10] = assay: Upregulation of hla gene expression in Staphylococcus aureus at 50 umol/L after 8 hrs by real-time RT-PCR analysis relative to control; type: functional, organism-based; method in brief: as §1
# Staphylococcus aureus [11] = assay: Downregulation of saeR gene expression in Staphylococcus aureus at 50 umol/L after 8 hrs by real-time RT-PCR analysis relative to control; type: functional, organism-based; method in brief: as §1
# Staphylococcus aureus [12] = assay: Upregulation of hla gene expression in Staphylococcus aureus at 50 umol/L after 8 hrs by semi-quantitative RT-PCR analysis relative to control; type: functional, organism-based; method in brief: as §1
# Bacillus subtilis [13] = assay: Downregulation of yqhC gene expression in Bacillus subtilis at 50 umol/L after 8 hrs by real-time RT-PCR analysis relative to control; type: functional, organism-based
# Method in brief: as §1, with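 “B. subtilis” for “S. aureus”, “6051” for “25923”, “16sRNA.” for “gyrB.”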
# Bacillus subtilis [14] = assay: Downregulation of yugS gene expression in Bacillus subtilis at 50 umol/L after 8 hrs by semi-quantitative RT-PCR analysis relative to control; type: functional, organism-based
# Method in brief: as §1, with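 “B. subtilis” for “S. aureus”, “6051” for “25923”, “16sRNA.” for “gyrB.”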
# Bacillus subtilis [15] = assay: Antibacterial activity against Bacillus subtilis assessed as lowest concentration required to reduce growth by 1% after 8 hrs by ELISA plate reader analysis relative to control; type: functional; method in brief: as §2
# Bacillus subtilis [16] = assay: Downregulation of yhdT gene expression in Bacillus subtilis at 50 umol/L after 8 hrs by semi-quantitative RT-PCR analysis relative to control; type: functional, organism-based
# Method in brief: as §1, with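 “B. subtilis” for “S. aureus”, “6051” for “25923”, “16sRNA.” for “gyrB.”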
# Bacillus subtilis [17] = assay: Downregulation of yhdP gene expression in Bacillus subtilis at 50 umol/L after 8 hrs by semi-quantitative RT-PCR analysis relative to control; type: functional, organism-based
# Method in brief: as §1, with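 “B. subtilis” for “S. aureus”, “6051” for “25923”, “16sRNA.” for “gyrB.”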
# Bacillus subtilis [18] = assay: Downregulation of yqhB gene expression in Bacillus subtilis at 50 umol/L after 8 hrs by semi-quantitative RT-PCR analysis relative to control; type: functional, organism-based
# Method in brief: as §1, with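 “B. subtilis” for “S. aureus”, “6051” for “25923”, “16sRNA.” for “gyrB.”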
# Bacillus subtilis [19] = assay: Downregulation of yqhB gene expression in Bacillus subtilis at 50 umol/L after 8 hrs by real-time RT-PCR analysis relative to control; type: functional, organism-based
# Method in brief: as §1, with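 “B. subtilis” for “S. aureus”, “6051” for “25923”, “16sRNA.” for “gyrB.”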
# Bacillus subtilis [20] = assay: Downregulation of yhdT gene expression in Bacillus subtilis at 50 umol/L after 8 hrs by real-time RT-PCR analysis relative to control; type: functional, organism-based
# Method in brief: as §1, with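 “B. subtilis” for “S. aureus”, “6051” for “25923”, “16sRNA.” for “gyrB.”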
# Bacillus subtilis [21] = assay: Downregulation of yugS gene expression in Bacillus subtilis at 50 umol/L after 8 hrs by real-time RT-PCR analysis relative to control; type: functional, organism-based
# Method in brief: as §1, with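 “B. subtilis” for “S. aureus”, “6051” for “25923”, “16sRNA.” for “gyrB.”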
# Bacillus subtilis [22] = assay: Downregulation of yhdP gene expression in Bacillus subtilis at 50 umol/L after 8 hrs by real-time RT-PCR analysis relative to control; type: functional, organism-based
# Method in brief: as §1, with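 “B. subtilis” for “S. aureus”, “6051” for “25923”, “16sRNA.” for “gyrB.”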
# Bacillus subtilis [23] = assay: Downregulation of yqhC gene expression in Bacillus subtilis at 50 umol/L after 8 hrs by semi-quantitative RT-PCR analysis relative to control; type: functional, organism-based
# Method in brief: as §1, with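 “B. subtilis” for “S. aureus”, “6051” for “25923”, “16sRNA.” for “gyrB.”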
# Staphylococcus aureus [24] = assay: Downregulation of mecA gene expression in Staphylococcus aureus at 50 umol/L after 8 hrs by semi-quantitative RT-PCR analysis relative to control; type: functional; method in brief: as §1
# Staphylococcus aureus [25] = assay: Downregulation of mecA gene expression in Staphylococcus aureus at 50 umol/L after 8 hrs by real-time RT-PCR analysis relative to control; type: functional; method in brief: as §1
# Escherichia coli [26] = assay: Downregulation of cysB gene expression in Escherichia coli at 50 umol/L after 8 hrs by real-time RT-PCR analysis relative to control; type: functional, organism-based
# Method in brief: (§4)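 E. coli at 2×10^7 CFU/mL in LB was exposed to 50 µmol/L compound, or LB alone, for 8 h at 37 °C. Total RNA was then analysed by TaqMan real-time RT-PCR or semi-quantitative RT-PCR. Transcripts were normalised to gapA. Fold change is relative to time-matched medium-only cultures.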
# Escherichia coli [27] = assay: Downregulation of tsh gene expression in Escherichia coli at 50 umol/L after 8 hrs by semi-quantitative RT-PCR analysis relative to control; type: functional, organism-based; method in brief: as §4
# Escherichia coli [28] = assay: Downregulation of IroD gene expression in Escherichia coli at 50 umol/L after 8 hrs by semi-quantitative RT-PCR analysis relative to control; type: functional, organism-based; method in brief: as §4
# Escherichia coli [29] = assay: Downregulation of tsh gene expression in Escherichia coli at 50 umol/L after 8 hrs by real-time RT-PCR analysis relative to control; type: functional, organism-based; method in brief: as §4
# Escherichia coli [30] = assay: Downregulation of cysB gene expression in Escherichia coli at 50 umol/L after 8 hrs by semi-quantitative RT-PCR analysis relative to control; type: functional, organism-based; method in brief: as §4
# Escherichia coli [31] = assay: Antibacterial activity against Escherichia coli assessed as lowest concentration required to reduce growth by 1% after 8 hrs by ELISA plate reader analysis relative to control; type: functional; method in brief: as §2
# Escherichia coli [32] = assay: Downregulation of IroD gene expression in Escherichia coli at 50 umol/L after 8 hrs by real-time RT-PCR analysis relative to control; type: functional, organism-based; method in brief: as §4
# Staphylococcus aureus [33] = assay: Downregulation of hla gene expression in Staphylococcus aureus at 50 umol/L after 8 hrs by semi-quantitative RT-PCR analysis relative to control; type: functional, organism-based; method in brief: as §1
# Staphylococcus aureus [34] = assay: Downregulation of hla gene expression in Staphylococcus aureus at 50 umol/L after 8 hrs by real-time RT-PCR analysis relative to control; type: functional, organism-based; method in brief: as §1
smiles,measurement,setting,value
COC(=O)[C@H](Cc1ccccc1)/N=C/c1ccccc1O,Activity,Staphylococcus aureus [1],Active
same,Activity,Staphylococcus aureus [2],Active
same,MBC,Staphylococcus aureus [3],13.8 µM
same,inhibition of growth at 100 µM,Escherichia coli [4],14.6%
same,inhibition of growth at 100 µM,Staphylococcus aureus [5],86.9%
same,Activity,Staphylococcus aureus [6],Active
same,Activity,Staphylococcus aureus [7],Active
same,inhibition of growth at 100 µM,Bacillus subtilis [8],4.21%
same,Activity,Staphylococcus aureus [9],Active
same,Activity,Staphylococcus aureus [10],Active
same,Activity,Staphylococcus aureus [11],Active
same,Activity,Staphylococcus aureus [12],Active
O=C(COc1ccc(Cl)cc1)N/N=C/c1cc(Cl)ccc1O,Activity,Bacillus subtilis [13],Active
same,Activity,Bacillus subtilis [14],Active
same,inhibition of growth at 100 µM,Escherichia coli [4],3.08%
same,MBC,Bacillus subtilis [15],10.8 µM
same,Activity,Bacillus subtilis [16],Active
same,Activity,Bacillus subtilis [17],Active
same,Activity,Bacillus subtilis [18],Active
same,Activity,Bacillus subtilis [19],Active
same,inhibition of growth at 100 µM,Bacillus subtilis [8],83.2%
same,Activity,Bacillus subtilis [20],Active
same,Activity,Bacillus subtilis [21],Active
same,Activity,Bacillus subtilis [22],Active
same,Activity,Bacillus subtilis [23],Active
CC(C)(C)c1cc(/C=N/NC(=O)c2ccncc2)c(O)c(C(C)(C)C)c1,Activity,Staphylococcus aureus [2],Active
same,MBC,Staphylococcus aureus [3],3.1 µM
same,inhibition of growth at 100 µM,Escherichia coli [4],13.4%
same,inhibition of growth at 100 µM,Staphylococcus aureus [5],95.5%
same,fold change (FC),Staphylococcus aureus [24],2
same,fold change (FC),Staphylococcus aureus [25],2
same,Activity,Staphylococcus aureus [10],Active
same,Activity,Staphylococcus aureus [11],Active
same,Activity,Staphylococcus aureus [12],Active
CC(C)(C)c1cc(/C=N/NC(=O)COc2ccc(Cl)cc2)c(O)c(C(C)(C)C)c1,inhibition of growth at 100 µM,Escherichia coli [4],10.5%
same,inhibition of growth at 100 µM,Bacillus subtilis [8],19.7%
O=C(COc1ccc(Cl)cc1)N/N=C/c1cc([N+](=O)[O-])ccc1O,Activity,Bacillus subtilis [13],Active
same,Activity,Bacillus subtilis [14],Active
same,MBC,Bacillus subtilis [15],2.8 µM
same,Activity,Bacillus subtilis [16],Active
same,inhibition of growth at 100 µM,Staphylococcus aureus [5],1.39%
same,Activity,Bacillus subtilis [17],Active
same,Activity,Bacillus subtilis [18],Active
same,Activity,Bacillus subtilis [19],Active
same,inhibition of growth at 100 µM,Bacillus subtilis [8],96.4%
same,Activity,Bacillus subtilis [20],Active
same,Activity,Bacillus subtilis [21],Active
same,Activity,Bacillus subtilis [22],Active
same,Activity,Bacillus subtilis [23],Active
O=C(O)[C@H](Cc1ccc(O)cc1)/N=C/c1ccccc1O,Activity,Escherichia coli [26],Active
same,Activity,Escherichia coli [27],Active
same,Activity,Escherichia coli [28],Active
same,inhibition of growth at 100 µM,Escherichia coli [4],96%
same,Activity,Escherichia coli [29],Active
same,Activity,Escherichia coli [30],Active
same,inhibition of growth at 100 µM,Bacillus subtilis [8],4.38%
same,MBC,Escherichia coli [31],1.6 µM
same,Activity,Escherichia coli [32],Active
O=C(N/N=C/c1ccccc1O)c1ccccc1O,inhibition of growth at 100 µM,Escherichia coli [4],11.8%
O=C(O)[C@H](Cc1ccccc1)/N=C/c1ccccc1O,inhibition of growth at 100 µM,Escherichia coli [4],22.7%
CC(C)(C)c1cc(/C=N/NC(=O)c2ccccc2O)c(O)c(C(C)(C)C)c1,Activity,Staphylococcus aureus [1],Active
same,Activity,Staphylococcus aureus [2],Active
same,MBC,Staphylococcus aureus [3],19 µM
same,inhibition of growth at 100 µM,Escherichia coli [4],13.9%
same,inhibition of growth at 100 µM,Staphylococcus aureus [5],70.9%
same,Activity,Staphylococcus aureus [6],Active
same,fold change (FC),Staphylococcus aureus [24],2
same,Activity,Staphylococcus aureus [33],Active
same,fold change (FC),Staphylococcus aureus [25],2
same,Activity,Staphylococcus aureus [11],Active
same,Activity,Staphylococcus aureus [34],Active
